# High-throughput results: PubChem, several laboratories
# Rce1 inhib – blocks yeast Ras-converting enzyme | calls only | Q03530 | yeast membranes, quenched prenylated peptide cleavage fluorescence | hit rate 0.27% among 290,000;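 active means fall in fluorescence gain of 50% or more versus controls, with final raw signal at or below 3038400; inconclusive means same 50% fall but final raw signal above 3038400; inactive means fall in fluorescence gain under 50%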;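 further: plate controls were neutral control wells for no effect and wells lacking membranes for full effect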
# Runt-CBFb FRET – blocks binding of human RUNX1 Runt domain to CBFb; Q01196+Q13951; Cerulean-Runt/Venus-CBFb FRET ratio 530/480, 1 h; inhibition, % at 20 µM; hit rate 0.46% among 220,000; AID 1496;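 active means inhibition over about 50% at 20 µM in the single-dose screen, limit read from the data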;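 further: 0% = DMSO wells and 100% = excess unlabeled CBFb competitor control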
# Target sequence (Q01196 whole entry, looked up, the tested form may be a part): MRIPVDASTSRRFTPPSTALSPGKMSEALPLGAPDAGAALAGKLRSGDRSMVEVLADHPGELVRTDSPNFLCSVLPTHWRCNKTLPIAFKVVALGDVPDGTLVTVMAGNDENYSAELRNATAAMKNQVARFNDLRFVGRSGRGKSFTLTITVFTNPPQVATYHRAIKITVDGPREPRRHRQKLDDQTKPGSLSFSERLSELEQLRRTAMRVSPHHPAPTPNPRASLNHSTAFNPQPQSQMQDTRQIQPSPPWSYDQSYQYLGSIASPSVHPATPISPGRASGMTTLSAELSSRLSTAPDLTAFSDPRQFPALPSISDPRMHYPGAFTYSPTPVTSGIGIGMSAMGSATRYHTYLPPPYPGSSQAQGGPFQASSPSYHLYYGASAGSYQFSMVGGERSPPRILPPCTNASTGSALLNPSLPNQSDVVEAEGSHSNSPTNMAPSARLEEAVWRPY
# Target sequence (Q13951 whole entry, looked up, the tested form may be a part): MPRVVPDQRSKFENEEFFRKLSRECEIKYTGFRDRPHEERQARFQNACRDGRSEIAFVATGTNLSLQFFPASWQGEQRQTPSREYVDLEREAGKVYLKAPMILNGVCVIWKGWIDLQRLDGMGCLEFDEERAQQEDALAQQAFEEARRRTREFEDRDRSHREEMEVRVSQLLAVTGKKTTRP
#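 Doses: 20 µM compound in 1% DMSO | Material: Cerulean-labeled Runt domain protein | Amount: Each fluorescent fusion protein 100 nM | Schedule: Two 1 h room-temperature incubations shielded from light | Measured by: FRET fluorescence | Evaluation: Loss of energy transfer signal | Controls: Unlabeled CBFb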
# RanGTP-Impb inh – disruptors of Ran-importin-beta complex formation – biochemical, FRET, CFP-Ran, YFP-importin-beta, homogeneous, primary screen. hit rate 1.1% among 300,000. cell-free CFP-Ran/YFP-importin-beta FRET ratio. inhibition, % (test concentration not listed);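 active means more than half of the replicate wells show a fall in the fluorescence ratio signal beyond about 16%, limit read from the data, passing the limit was not always enough; inconclusive means exactly half of the replicate wells pass the set limit; inactive means fewer than half of replicates pass the limit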;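 further: 0% = DMSO wells and 100% = Ran loaded with GDP instead of GTP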
# Vif inh – inhibitors of HIV Vif; hit rate 0.35% among 340,000; AID 602346; HEK293T cells, Vif self-association by quenched fluorescence, imaging, 24 h; inhibition, % at 7.49 µM; in the data active means inhibition above about 50%, passing the limit was not always enough; inconclusive means no clear call, values can overlap the other calls; inactive means below about 31%
# Runt-SMMHC FRET – inhibitors of human RUNX1 Runt domain binding to CBFb-SMMHC; Q01196+Q13951; Cerulean-Runt/Venus-CBFb-SMMHC FRET ratio 530/480, 1 h; hit rate 0.74% among 220,000; inhibition, % at 20 µM;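 active means mean inhibition across duplicate retests at 20 µM reaching about 50%, limit read from the data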;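 further: 0% = DMSO wells and 100% = wells with excess untagged CBFb-SMMHC; inhibitors lower the FRET ratio by blocking Runt binding to CBFb-SMMHC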
# An asterisk follows results filed as active; i = inactive; u = inconclusive; x = no result shown; + = active, no number. This is a sample that favours compounds with a hit; in the whole collection about 1.7% have one here.
SMILES,Rce1 inhib,Runt-CBFb FRET,RanGTP-Impb inh,Vif inh,Runt-SMMHC FRET
Cc1ccc(F)c(S(=O)(=O)NC(=O)C2(C)CCN2C(=O)CCC2CCCC2)c1 (stereo unspecified),x,x,x,-2.5,x
COc1ccc(C[C@H]2c3cc(O)c(OC)cc3CC[N+]2(C)[O-])cc1O (stereo partly specified),+,3.6,0.3,6.4,1.4
O=C(COc1ccccc1)NS(=O)(=O)c1ccccc1,x,x,-2.3,0.1,x
CC(C)C(=O)OC/C(O)=C(\C#N)c1nc2ccccc2[nH]1,i,4.5,15.3*,31.8,14.8
COCCNC(=O)c1n[nH]c2ccccc12,i,0.1,u,-3.5,1.9
Cn1c2ccccc2c(=O)c2ccc(-c3ccc4c(c3)OCO4)cc21,i,x,49.1*,-2.9,x
CCNc1nc2nc3ccc(C)cn3c(=O)c2cc1C(=O)NCC1CCCO1 (stereo unspecified),u,18.7,184.6*,-4.1,90.9*
Cc1cccc(-n2c(=O)c(C#N)cc3c(=O)n4ccccc4nc32)c1,i,19.5,127.6*,-1.5,59.0*
O=[N+]([O-])c1ccccc1CNc1ccc(F)c(Cl)c1,i,37.7,-4.6,-4.0,17.8
O=S(=O)(Nc1ccc(-c2nc3cccnc3s2)cc1)c1cc(F)ccc1F,i,44.1,9.7,-4.2,85.2*
CCCCc1n(CC(=O)c2ccc(Cl)cc2)c2ccccc2[n+]1C,i,0.0,1.9,13.1,-0.6
O=C(NCCCNC(=O)C(F)(F)C(F)F)C(F)(F)C(F)F,i,-1.4,28.6*,-1.3,3.3
CC(C)NC(=O)/C(C#N)=C/c1cccc(NC(=O)c2ccccc2Cl)c1,i,0.3,-3.2,-1.8,8.1
CC1(C)CC(NCc2ccc3c(c2)OCO3)CCO1 (stereo unspecified),i,-3.6,-2.6,-2.6,-3.0
N#Cc1c(NCCCO)nc(NCc2ccccc2)c2c1CCN(Cc1ccccc1)C2,i,18.0,89.5*,1.6,46.5
N#C/C(C(=O)Oc1ccccc1)=C1\C=Cc2ccccc2N1,x,33.5,54.5*,-2.1,17.7
O=C(COc1ccccc1C(=O)O)Nc1cccc2ccccc12,x,x,x,-8.4,x
Cc1cccn2c(=O)c(/C=C(\C#N)C(=O)NC3CCS(=O)(=O)C3)c(Oc3ccccc3Cl)nc12 (stereo unspecified),x,x,160.1*,-1.8,x
Cc1ccc(C)c(-n2c(=O)c(C#N)cc3c(=O)n4ccccc4nc32)c1,i,3.0,107.6*,-1.7,89.6*
COc1cc(C(C)=O)ccc1OCC(=O)N1CCCC1c1ccc2c(c1)OCCCO2 (stereo unspecified),x,x,x,-6.5,x
Cc1ccc(NC(=O)COC(=O)c2ccc(=O)n(Cc3ccccc3)n2)cc1F,i,x,0.3,12.1,x
CCOc1cccc(CN2CCC(Oc3ccc(C(=O)N4CCCC4)cc3)CC2)c1O,x,x,x,6.8,x
c1ccc(-c2nc(N3CCCC3)nc3ccccc23)cc1,i,6.6,34.2*,-1.4,18.7
CCN1C(=O)c2cccc3c(S(=O)(=O)NCC4CCCO4)ccc1c23 (stereo unspecified),i,-22.5,18.2*,-0.3,81.2
COC(=O)C1=C(C)N(CC2CCCO2)C(=O)C1 (stereo unspecified),i,-1.1,16.7*,0.4,1.6
SMILES,Rce1 inhib,Runt-CBFb FRET,RanGTP-Impb inh,Vif inh,Runt-SMMHC FRET
NC(=O)C1CCN(C(=O)/C=C/c2ccco2)CC1,i,2.8,-6.7,0.1,-3.8
CC1C2(C)OC(=N)C(C#N)(C(C)O2)C1(C#N)C#N (stereo unspecified),i,101.0*,21.7*,-2.3,52.2*
c1ccc(C(c2c[nH]c3ccccc23)c2c[nH]c3ccccc23)nc1,i,0.5,52.4*,2.4,2.9
CCn1nc(NC(=O)Cc2ccc(OC)cc2)c2cc3cc(C)ccc3nc21,i,22.0,18.9*,24.4,38.9
c1csc(-c2ccn[nH]2)c1,i,1.2,5.3,1.3,-1.6
Cc1ccc(-n2c(N)c(-c3nc4ccccc4n3C)sc2=S)cc1,i,40.5,27.9*,2.6,-0.2
O=[N+]([O-])c1cccc(-c2cn3nc(-c4ccccc4)c(-c4ccccc4)nc3n2)c1,i,-0.3,70.2*,-5.9,90.1
CSc1ccccc1NC(=O)c1cc2c(=O)n3ccccc3nc2s1,i,x,71.5*,i,x
Cc1c(C(=O)O)cccc1-n1c(C)cc(C=O)c1C,i,13.5,6.7,16.2,92.5*
COc1cc(-c2csc(C)n2)ccc1O,i,-0.4,-0.2,-2.1,0.5
COc1ccc(-n2nc(C(=O)NCC(=O)Nc3cccc(Cl)c3)c3ccccc3c2=O)cc1OC,i,x,2.6,53.1*,x
N#CC12COC3(CCCCC3C1(C#N)C#N)OC2=N (stereo unspecified),i,0.6,33.2*,-1.8,18.4
CCOc1ccc(NC(=O)CSc2nc3ccccc3nc2N2CCOCC2)cc1,i,x,u,-2.1,x
COc1ccc(S(=O)(=O)n2nc(-c3cc(OC)c(OC)c(OC)c3)cc2N)cc1OC,x,-2.0,x,5.6,-3.3
CCC1CCCCN1C(=O)NC(=O)c1ccccc1 (stereo unspecified),+,x,-0.3,-8.8,x
C[C@@H]1CN([C@H](C)CO)C(=O)CCCn2nncc2CO[C@@H]1CN(C)S(=O)(=O)c1ccc(F)cc1,x,x,x,4.5,x
CCn1nc(NC(=O)c2ccccn2)c2cc3cc(C)ccc3nc21,i,47.9,89.2*,-12.9,82.2*
Cc1ccc2c(c1)C1CN(C)CCC1N2S(=O)(=O)c1ccc(C#N)cc1 (stereo unspecified),x,x,x,55.5*,x
CN1Cc2c(N3CCOCC3)nc(SCCC#N)c(C#N)c2CC1(C)C,i,45.5,9.7,-4.9,30.3
CCCCC(=O)Nc1nn(CCC)c2nc3ccccc3cc12,i,19.0,62.6*,-1.2,33.7
O=C(c1ccc(Cn2cnnn2)cc1)N1CCCC(Nc2ccc(F)c(F)c2)C1 (stereo unspecified),i,x,u,-11.2,x
Cc1ccc(Oc2nc3c(C)cccn3c(=O)c2/C=C(\C#N)C(N)=O)cc1,i,46.3,12.0,-15.5,63.6*
COc1ccc(OC)c(/C=C/c2nc3ccccc3[nH]c2=O)c1,x,x,-95.8,+,x
COc1ccc(CC(NC(C)=O)C(=O)NC2CCN(C(=O)c3ccccc3F)CC2)cc1 (stereo unspecified),i,x,-2.8,70.4*,x
CCCCn1nc(NC(=O)COC)c2cc3cc(OC)ccc3nc21,i,x,99.1*,-8.9,x
SMILES,Rce1 inhib,Runt-CBFb FRET,RanGTP-Impb inh,Vif inh,Runt-SMMHC FRET
CCN1C(=O)c2cccc3c(S(=O)(=O)Nc4ccncc4)ccc1c23,i,-17.7,8.4,-9.9,12.6
CCOC(=O)CCC(=O)Nc1ccc(S(=O)(=O)Nc2cc(OC)nc(OC)n2)cc1,i,x,0.7,-0.3,x
O=C(CCl)Nc1ccccc1C(=O)NCc1ccccc1,i,-1.0,0.6,-1.3,1.4
CCc1ccc(-c2cc(C(F)(F)F)n3nc(C(=O)Nc4c(C)nn(Cc5ccccc5Cl)c4C)cc3n2)s1,i,-22.6,u,5.2,29.0
O=c1nc(/C=C/c2ccc(-c3ccc(F)cc3)o2)cc(C(F)(F)F)[nH]1,i,106.1*,-75.6,x,80.9*
O=C1CN(c2nc(-c3ccccc3)c3cc(Cl)ccc3n2)c2ccccc2N1,i,-23.9,1.1,-0.6,-68.4
Cc1ccc(C(=O)COC(=O)c2cccc([N+](=O)[O-])c2)s1,x,x,x,12.3,x
